Source: ChEMBL document CHEMBL4706631, “Potent and Selective Mitogen-Activated Protein Kinase Kinase 1/2 (MEK1/2) Heterobifunctional Small-molecule Degraders” (J Med Chem, 2020)
Active and inactive are the calls of the source. The rule behind the calls is not given here.

Legend:
HT-29 [1] = assay: Antiproliferative activity against human HT-29 cells incubated for 3 days by WST8 assay; format: functional; conditions: HT-29, 72 h, time 3 day
HT-29 [2] = assay: Inhibition of ERK phosphorylation in human HT-29 cells at 0.3 to 3 uM incubated for 24 hrs by Western blot analysis; format: cell-based; conditions: dose 0.3-3 µM
SU-DHL-1 = assay: Inhibition of ERK phosphorylation in human SU-DHL-1 cells at 0.3 to 3 uM and incubated for 24 hrs by Western blot analysis; format: cell-based; conditions: dose 0.3-3 µM
Outline: (§1)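 H3122 and SU-DHL-1 cells were treated with compounds, and MEK1/2, pMEK and pERK were assessed by Western blot of lysates.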

NCI-H3122 [3] = assay: Inhibition of ERK phosphorylation in human NCI-H3122 cells at 0.3 to 3 uM and incubated for 24 hrs by Western blot analysis; format: cell-based; conditions: dose 0.3-3 µM; outline: as §1
HT-29 [4] = assay: Inhibition of colony formation in human HT-29 cells at 10 to 100 nM incubated for 10 days by crystal violet staining based assay; format: functional, cell-based; conditions: dose 10-100 nM, time 10.0 day
Outline: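 HT-29 clonogenic assay: cells were exposed to compounds for 10 days, then fixed and stained with crystal violet. Two independent experiments.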

NCI-H3122 [5] = assay: Antiproliferative activity against human NCI-H3122 cells at 0.014 to 3.33 uM incubated for 3 days by WST8 assay; format: functional, cell-based; conditions: dose 0.014-3.33 µM, time 3.0 day
Outline: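 NCI-H3122 cells were exposed to serial compound dilutions for 3 days, with WST-8 live-cell readout. Each concentration was run in triplicate. Student's t-test per concentration versus DMSO.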

GI50 (HT-29 [1]) [µM]	SMILES	further results
1.4	Cc1ncsc1-c1ccc(CNC(=O)[C@@H]2C[C@@H](O)CN2C(=O)[C@@H](NC(=O)CCCCCCNCCCONC(=O)c2ccc(F)c(F)c2Nc2ccc(I)cc2F)C(C)(C)C)cc1	–
0.3	O=C1CCC(N2C(=O)c3ccc(NCCCCCCCCNCCCONC(=O)c4ccc(F)c(F)c4Nc4ccc(I)cc4F)cc3C2=O)C(=O)N1 (stereo not given)	–
3	Cc1ncsc1-c1ccc(CNC(=O)[C@@H]2C[C@@H](O)CN2C(=O)[C@@H](NC(=O)CCCCNCCCONC(=O)c2ccc(F)c(F)c2Nc2ccc(I)cc2F)C(C)(C)C)cc1	–
3.1	Cc1ncsc1-c1ccc(CNC(=O)[C@@H]2C[C@@H](O)CN2C(=O)[C@@H](NC(=O)CCCNCCCONC(=O)c2ccc(F)c(F)c2Nc2ccc(I)cc2F)C(C)(C)C)cc1	–
0.1	CCCS(=O)(=O)Nc1ccc(F)c(C(=O)c2c[nH]c3ncc(-c4ccc(Cl)cc4)cc23)c1F [VEMURAFENIB]	–
0.24	Cc1ncsc1-c1ccc([C@H](C)NC(=O)[C@@H]2C[C@@H](O)CN2C(=O)[C@@H](NC(=O)CCCCCCCCCNCCCONC(=O)c2ccc(F)c(F)c2Nc2ccc(I)cc2F)C(C)(C)C)cc1	–
0.5	Cc1ncsc1-c1ccc(CNC(=O)[C@@H]2C[C@@H](O)CN2C(=O)[C@@H](NC(=O)CCCCCCCNCCCONC(=O)c2ccc(F)c(F)c2Nc2ccc(I)cc2F)C(C)(C)C)cc1	–
0.6	Cc1ncsc1-c1ccc(CNC(=O)[C@@H]2C[C@@H](O)CN2C(=O)[C@@H](NC(=O)CCCCCCCCNCCCONC(=O)c2ccc(F)c(F)c2Nc2ccc(I)cc2F)C(C)(C)C)cc1	–
0.5	O=C1CCC(N2C(=O)c3ccc(NCCCNCCCONC(=O)c4ccc(F)c(F)c4Nc4ccc(I)cc4F)cc3C2=O)C(=O)N1 (stereo not given)	–
0.043	Cc1ncsc1-c1ccc([C@H](C)NC(=O)[C@@H]2C[C@@H](O)CN2C(=O)[C@@H](NC(=O)CCCCCCCCCCNCCCCONC(=O)c2ccc(F)c(F)c2Nc2ccc(I)cc2F)C(C)(C)C)cc1	–
0.055	Cc1ncsc1-c1ccc([C@H](C)NC(=O)[C@@H]2C[C@@H](O)CN2C(=O)[C@@H](NC(=O)CCCCCCCCCNCCCCONC(=O)c2ccc(F)c(F)c2Nc2ccc(I)cc2F)C(C)(C)C)cc1	–
1.4	O=C1CCC(N2C(=O)c3ccc(NCCOCCNCCCONC(=O)c4ccc(F)c(F)c4Nc4ccc(I)cc4F)cc3C2=O)C(=O)N1 (stereo not given)	–
0.8	O=C1CCC(N2C(=O)c3cccc(NCCOCCOCCOCCNCCCONC(=O)c4ccc(F)c(F)c4Nc4ccc(I)cc4F)c3C2=O)C(=O)N1 (stereo not given)	–
4.8	Cc1ncsc1-c1ccc(CNC(=O)[C@@H]2C[C@@H](O)CN2C(=O)[C@@H](NC(=O)CCOCCNCCCONC(=O)c2ccc(F)c(F)c2Nc2ccc(I)cc2F)C(C)(C)C)cc1	–
3.5	O=C1CCC(N2C(=O)c3cccc(NCCCCCCCCNCCCONC(=O)c4ccc(F)c(F)c4Nc4ccc(I)cc4F)c3C2=O)C(=O)N1 (stereo not given)	–
1.8	Cc1ncsc1-c1ccc(CNC(=O)[C@@H]2C[C@@H](O)CN2C(=O)[C@@H](NC(=O)CNCCCONC(=O)c2ccc(F)c(F)c2Nc2ccc(I)cc2F)C(C)(C)C)cc1	–
0.5	O=C1CCC(N2C(=O)c3ccc(NCCOCCOCCOCCOCCNCCCONC(=O)c4ccc(F)c(F)c4Nc4ccc(I)cc4F)cc3C2=O)C(=O)N1 (stereo not given)	–
1.6	Cc1ncsc1-c1ccc(CNC(=O)[C@@H]2C[C@@H](O)CN2C(=O)[C@@H](NC(=O)CCOCCOCCNCCCONC(=O)c2ccc(F)c(F)c2Nc2ccc(I)cc2F)C(C)(C)C)cc1	–
0.3	FC(F)c1nc2ccccc2n1-c1nc(N2CCOCC2)nc(N2CCOCC2)n1 [ZSTK-474]	–
0.099	Cc1ncsc1-c1ccc([C@H](C)NC(=O)[C@@H]2C[C@@H](O)CN2C(=O)[C@@H](NC(=O)CCCCCCCCCCCNCCCONC(=O)c2ccc(F)c(F)c2Nc2ccc(I)cc2F)C(C)(C)C)cc1	–
0.4	Cc1ncsc1-c1ccc(CNC(=O)[C@@H]2C[C@@H](O)CN2C(=O)[C@@H](NC(=O)CCCCCCCCCCNCCCONC(=O)c2ccc(F)c(F)c2Nc2ccc(I)cc2F)C(C)(C)C)cc1	–
1.1	O=C1CCC(N2C(=O)c3ccc(NCCOCCOCCNCCCONC(=O)c4ccc(F)c(F)c4Nc4ccc(I)cc4F)cc3C2=O)C(=O)N1 (stereo not given)	–
0.6	O=C1CCC(N2C(=O)c3cccc(NCCOCCOCCOCCOCCOCCNCCCONC(=O)c4ccc(F)c(F)c4Nc4ccc(I)cc4F)c3C2=O)C(=O)N1 (stereo not given)	–

GI50 (HT-29 [1]) [µM]	SMILES	further results
0.4	O=C1CCC(N2C(=O)c3cccc(NCCNCCCONC(=O)c4ccc(F)c(F)c4Nc4ccc(I)cc4F)c3C2=O)C(=O)N1 (stereo not given)	–
1.5	O=C1CCC(N2C(=O)c3ccc(NCCOCCOCCOCCNCCCONC(=O)c4ccc(F)c(F)c4Nc4ccc(I)cc4F)cc3C2=O)C(=O)N1 (stereo not given)	–
4.5	O=C1CCC(N2C(=O)c3cccc(NCCCCCCCNCCCONC(=O)c4ccc(F)c(F)c4Nc4ccc(I)cc4F)c3C2=O)C(=O)N1 (stereo not given)	–
1.6	Cc1ncsc1-c1ccc(CNC(=O)[C@@H]2C[C@@H](O)CN2C(=O)[C@@H](NC(=O)COCCOCCNCCCONC(=O)c2ccc(F)c(F)c2Nc2ccc(I)cc2F)C(C)(C)C)cc1	–
0.5	O=C1CCC(N2C(=O)c3ccc(NCCCCCNCCCONC(=O)c4ccc(F)c(F)c4Nc4ccc(I)cc4F)cc3C2=O)C(=O)N1 (stereo not given)	–
1	O=C1CCC(N2C(=O)c3ccc(NCCCCNCCCONC(=O)c4ccc(F)c(F)c4Nc4ccc(I)cc4F)cc3C2=O)C(=O)N1 (stereo not given)	–
4	Cc1ncsc1-c1ccc(CNC(=O)[C@@H]2C[C@@H](O)CN2C(=O)[C@@H](NC(=O)COCCNCCCONC(=O)c2ccc(F)c(F)c2Nc2ccc(I)cc2F)C(C)(C)C)cc1	–
1.3	O=C1CCC(N2C(=O)c3cccc(NCCOCCOCCNCCCONC(=O)c4ccc(F)c(F)c4Nc4ccc(I)cc4F)c3C2=O)C(=O)N1 (stereo not given)	–
1.9	O=C1CCC(N2C(=O)c3cccc(NCCCCNCCCONC(=O)c4ccc(F)c(F)c4Nc4ccc(I)cc4F)c3C2=O)C(=O)N1 (stereo not given)	–
1.2	O=C1CCC(N2C(=O)c3cccc(NCCOCCNCCCONC(=O)c4ccc(F)c(F)c4Nc4ccc(I)cc4F)c3C2=O)C(=O)N1 (stereo not given)	–
3.8	O=C1CCC(N2C(=O)c3cccc(NCCCCCCNCCCONC(=O)c4ccc(F)c(F)c4Nc4ccc(I)cc4F)c3C2=O)C(=O)N1 (stereo not given)	–
0.6	O=C1CCC(N2C(=O)c3cccc(NCCOCCOCCOCCOCCNCCCONC(=O)c4ccc(F)c(F)c4Nc4ccc(I)cc4F)c3C2=O)C(=O)N1 (stereo not given)	–
1.1	O=C1CCC(N2C(=O)c3ccc(NCCCCCCNCCCONC(=O)c4ccc(F)c(F)c4Nc4ccc(I)cc4F)cc3C2=O)C(=O)N1 (stereo not given)	–
0.5	O=C1CCC(N2C(=O)c3ccc(NCCCCCCCNCCCONC(=O)c4ccc(F)c(F)c4Nc4ccc(I)cc4F)cc3C2=O)C(=O)N1 (stereo not given)	–
2.1	Cc1ncsc1-c1ccc(CNC(=O)[C@@H]2C[C@@H](O)CN2C(=O)[C@@H](NC(=O)CCCCCNCCCONC(=O)c2ccc(F)c(F)c2Nc2ccc(I)cc2F)C(C)(C)C)cc1	–
3.3	Cc1ncsc1-c1ccc(CNC(=O)[C@@H]2C[C@@H](O)CN2C(=O)[C@@H](NC(=O)CCOCCOCCOCCNCCCONC(=O)c2ccc(F)c(F)c2Nc2ccc(I)cc2F)C(C)(C)C)cc1	–
1.1	O=C1CCC(N2C(=O)c3cccc(NCCCNCCCONC(=O)c4ccc(F)c(F)c4Nc4ccc(I)cc4F)c3C2=O)C(=O)N1 (stereo not given)	–
1.3	Cc1ncsc1-c1ccc(CNC(=O)[C@@H]2C[C@@H](O)CN2C(=O)[C@@H](NC(=O)COCCOCCOCCNCCCONC(=O)c2ccc(F)c(F)c2Nc2ccc(I)cc2F)C(C)(C)C)cc1	–
1.7	Cc1ncsc1-c1ccc(CNC(=O)[C@@H]2C[C@@H](O)CN2C(=O)[C@@H](NC(=O)CCOCCOCCOCCOCCNCCCONC(=O)c2ccc(F)c(F)c2Nc2ccc(I)cc2F)C(C)(C)C)cc1	–
5	Cc1ncsc1-c1ccc(CNC(=O)[C@@H]2C[C@@H](O)CN2C(=O)[C@@H](NC(=O)CCNCCCONC(=O)c2ccc(F)c(F)c2Nc2ccc(I)cc2F)C(C)(C)C)cc1	–
1.8	O=C1CCC(N2C(=O)c3cccc(NCCCCCNCCCONC(=O)c4ccc(F)c(F)c4Nc4ccc(I)cc4F)c3C2=O)C(=O)N1 (stereo not given)	–
–	Cc1ncsc1-c1ccc([C@H](C)NC(=O)[C@H]2C[C@H](O)CN2C(=O)[C@@H](NC(=O)CCCCCCCCCCN(C)CCCONC(=O)c2ccc(F)c(F)c2Nc2ccc(I)cc2F)C(C)(C)C)cc1	inhibition (HT-29 [2]): inactive; inhibition (SU-DHL-1): inactive; inhibition (NCI-H3122 [3]): inactive; inhibition (HT-29 [4]): inactive; Activity (NCI-H3122 [5]): inactive
0.5	Cc1ncsc1-c1ccc(CNC(=O)[C@@H]2C[C@@H](O)CN2C(=O)[C@@H](NC(=O)CCCCCCCCCNCCCONC(=O)c2ccc(F)c(F)c2Nc2ccc(I)cc2F)C(C)(C)C)cc1	–
